Assay results as given in ChEMBL document CHEMBL3046168, “Soil application of neonicotinoid insecticides for control of insect pests in wine grape vineyards” (2012).
Activity calls are given as the source filed them. The calls are words filed in the database; no cut-off is given here.

Experiments:
Popillia japonica [1] = assay: Insecticidal activity against Popillia japonica at 500 g/kg WG assessed as moribund behaviour measured after 10 to 19 days by irrigation injection method; assay type: functional, organism-based
Paralobesia [2] = assay: Insecticidal activity against Paralobesia viteana infested grapevine assessed as reduction in clusters infested with moth by mid-season irrigation injection method (reference value: 11 +/- 1.9 %); assay type: functional; parameters: scale not given: the % may be the effect or the level left
Paralobesia [3] = assay: Insecticidal activity against Paralobesia viteana infested grapevine assessed as reduction in clusters infested with moth by early-season irrigation injection method (reference value: 34.3 +/- 4.4 %); assay type: functional; parameters: scale not given: the % may be the effect or the level left
Popillia japonica [4] = assay: Insecticidal activity against Popillia japonica assessed as reduction in leaf damage measured up to 63 days post treatment by laboratory bioassay; assay type: functional, organism-based
Procedure, shortened: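 Leaves were taken from vines treated by irrigation injection (6 June and 6 July 2007). Four uninjured leaves per treatment plot were offered to Japanese beetles in the laboratory. Leaf area removed (cm²) was measured weekly, from 4 days before the second injection to […] after it.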

Popillia japonica [5] = assay: Insecticidal activity against Popillia japonica at 500 g/kg WG assessed as moribund behaviour measured after 3 days by irrigation injection method; assay type: functional, organism-based
Popillia japonica [6] = assay: Insecticidal activity against Popillia japonica at 500 g/kg WG assessed as reduction in leaf damage measured after 35 days by irrigation injection method (reference value: 50.97 +/- 7.2 %); assay type: functional; parameters: scale not given: the % may be the effect or the level left
Popillia japonica [7] = assay: Insecticidal activity against Popillia japonica at 500 g/kg WG assessed as moribund behaviour measured after 24 to 56 days by irrigation injection method; assay type: functional, organism-based
Popillia japonica [8] = assay: Insecticidal activity against Popillia japonica at 240 g/kg SC measured after 1 to 24 days by irrigation injection method; assay type: functional, organism-based
Procedure, shortened: (§1)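 Insecticide was injected into the drip irrigation on 6 June and 6 July 2007, in seven-vine rows. Japanese beetles were counted on vines in the field at intervals after treatment. Total beetles per row were log(x+1) transformed and analysed by ANOVA with […] post hoc tests.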

Popillia japonica [9] = assay: Insecticidal activity against Popillia japonica at 240 g/kg SC assessed as moribund behaviour measured after 10 to 19 days by irrigation injection method; assay type: functional, organism-based
Popillia japonica [10] = assay: Insecticidal activity against Popillia japonica at 240 g/kg SC assessed as moribund behaviour measured after 3 days by irrigation injection method; assay type: functional, organism-based
Popillia japonica [11] = assay: Insecticidal activity against Popillia japonica at 240 g/kg SC assessed as moribund behaviour measured after 24 to 56 days by irrigation injection method; assay type: functional, organism-based
Popillia japonica [12] = assay: Insecticidal activity against Popillia japonica at 240 g/kg SC assessed as reduction in leaf damage measured after 35 days by irrigation injection method (reference value: 50.97 +/- 7.2 %); assay type: functional; parameters: scale not given: the % may be the effect or the level left
Popillia japonica [13] = assay: Insecticidal activity against Popillia japonica at 552 g/kg SC measured after 24 days by irrigation injection method; assay type: functional, organism-based; procedure, shortened: as §1
Popillia japonica [14] = assay: Insecticidal activity against Popillia japonica at 552 g/kg SC assessed as reduction in leaf damage measured after 35 days by irrigation injection method (reference value: 50.97 +/- 7.2 %); assay type: functional; parameters: scale not given: the % may be the effect or the level left
Popillia japonica [15] = assay: Insecticidal activity against Popillia japonica at 552 g/kg SC measured after 14 days by irrigation injection method; assay type: functional, organism-based; procedure, shortened: as §1
Popillia japonica [16] = assay: Insecticidal activity against Popillia japonica at 552 g/kg SC measured after 1 to 24 days by irrigation injection method; assay type: functional, organism-based; procedure, shortened: as §1
Popillia japonica [17] = assay: Insecticidal activity against Popillia japonica at 552 g/kg SC assessed as moribund behaviour measured after 10 to 19 days by irrigation injection method; assay type: functional, organism-based
Popillia japonica [18] = assay: Insecticidal activity against Popillia japonica at 552 g/kg SC assessed as moribund behaviour measured after 24 to 56 days by irrigation injection method; assay type: functional, organism-based
Popillia japonica [19] = assay: Insecticidal activity against Popillia japonica at 552 g/kg SC assessed as moribund behaviour measured after 3 days by irrigation injection method; assay type: functional, organism-based

Row | Compound | Activity (Popillia japonica [1]) | Activity (Paralobesia [2]) | Activity (Paralobesia [3]) | Activity (Popillia japonica [4]) | Activity (Popillia japonica [5]) | Activity (Popillia japonica [6]) | Activity (Popillia japonica [7]) | Activity (Popillia japonica [8]) | Activity (Popillia japonica [9]) | Activity (Popillia japonica [10]) | Activity (Popillia japonica [11]) | Activity (Popillia japonica [12]) | Activity (Popillia japonica [13]) | Activity (Popillia japonica [14]) | Activity (Popillia japonica [15]) | Activity (Popillia japonica [16]) | Activity (Popillia japonica [17]) | Activity (Popillia japonica [18]) | Activity (Popillia japonica [19])
1 | CN/C(=N\[N+](=O)[O-])NCc1cnc(Cl)s1 [CLOTHIANIDINE] | inactive | 6% | 31.7% | inactive | inactive | 48.3% | inactive |  |  |  |  |  |  |  |  |  |  |  | 
2 | CN1COCN(Cc2cnc(Cl)s2)/C1=N\[N+](=O)[O-] [THIAMETHOXAM] |  | 7% | 25.3% | Active |  |  |  | inactive | inactive | inactive | inactive | 27.67% |  |  |  |  |  |  | 
3 | O=[N+]([O-])/N=C1\NCCN1Cc1ccc(Cl)nc1 [IMIDACLOPRID] |  | 1% | 11.8% | Active |  |  |  |  |  |  |  |  | Active | 4.43% | Active | Active | Active | Active | Active
